We go through 1 compound from ChEMBL document CHEMBL1149444, “Discovery of imidazo[1,2-b][1,2,4]triazines as GABA(A) alpha2/3 subtype selective agonists for the treatment of anxiety” (J Med Chem, 2006).

Series [1] addresses T1, GABA-A receptor; alpha-3/beta-3/gamma-2 (Homo sapiens, UniProt P18507+P28472+P34903).
T1 sequence (P18507 whole entry): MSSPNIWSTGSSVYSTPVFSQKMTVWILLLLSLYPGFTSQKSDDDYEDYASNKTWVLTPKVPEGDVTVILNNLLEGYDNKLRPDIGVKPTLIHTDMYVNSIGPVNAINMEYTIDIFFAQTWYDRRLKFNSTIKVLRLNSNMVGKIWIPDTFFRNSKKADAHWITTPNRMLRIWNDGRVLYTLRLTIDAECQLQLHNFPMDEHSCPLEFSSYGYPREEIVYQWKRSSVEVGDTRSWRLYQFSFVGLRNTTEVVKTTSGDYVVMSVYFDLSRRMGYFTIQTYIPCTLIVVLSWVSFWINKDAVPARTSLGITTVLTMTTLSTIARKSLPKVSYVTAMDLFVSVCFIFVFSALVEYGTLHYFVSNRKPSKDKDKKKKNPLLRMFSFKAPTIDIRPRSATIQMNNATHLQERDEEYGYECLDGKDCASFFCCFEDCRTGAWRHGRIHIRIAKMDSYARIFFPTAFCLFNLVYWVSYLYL
T1 sequence (P28472 whole entry): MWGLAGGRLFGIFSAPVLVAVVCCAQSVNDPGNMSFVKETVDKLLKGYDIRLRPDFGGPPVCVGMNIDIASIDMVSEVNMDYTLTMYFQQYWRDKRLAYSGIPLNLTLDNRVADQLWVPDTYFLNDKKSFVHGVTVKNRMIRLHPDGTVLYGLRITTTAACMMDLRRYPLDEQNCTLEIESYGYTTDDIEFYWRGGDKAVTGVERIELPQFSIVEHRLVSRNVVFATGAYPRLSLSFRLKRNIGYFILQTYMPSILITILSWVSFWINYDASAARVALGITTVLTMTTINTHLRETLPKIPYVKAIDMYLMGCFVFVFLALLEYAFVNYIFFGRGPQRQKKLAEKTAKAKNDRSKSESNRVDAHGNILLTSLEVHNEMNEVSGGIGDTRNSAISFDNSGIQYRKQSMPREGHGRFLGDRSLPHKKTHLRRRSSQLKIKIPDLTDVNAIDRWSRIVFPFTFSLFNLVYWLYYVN
T1 sequence (P34903 whole entry): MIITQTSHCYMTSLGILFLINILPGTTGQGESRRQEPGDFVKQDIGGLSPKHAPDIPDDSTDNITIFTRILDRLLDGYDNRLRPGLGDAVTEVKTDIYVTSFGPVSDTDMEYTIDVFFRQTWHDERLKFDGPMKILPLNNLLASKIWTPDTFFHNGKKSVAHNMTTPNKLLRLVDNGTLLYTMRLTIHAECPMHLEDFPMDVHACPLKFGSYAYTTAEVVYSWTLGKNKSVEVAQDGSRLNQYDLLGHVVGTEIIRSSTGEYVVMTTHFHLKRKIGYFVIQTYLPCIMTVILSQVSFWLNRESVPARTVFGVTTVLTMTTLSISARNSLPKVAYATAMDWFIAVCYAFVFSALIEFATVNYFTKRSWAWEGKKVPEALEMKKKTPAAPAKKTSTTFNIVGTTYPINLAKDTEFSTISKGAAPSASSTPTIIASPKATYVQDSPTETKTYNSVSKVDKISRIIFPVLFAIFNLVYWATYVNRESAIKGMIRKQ
The series is described as follows: Displacement of [3H]Ro 15-1788 from recombinant human GABAA alpha3 receptor plus beta-3-gamma-2 expressed in L(tk-) cells. The class given is cell-based. An outline of the steps: (§1)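 Inhibition of [3H]Ro15-1788 binding to human recombinant GABAA receptors stably expressed in L(tk-) cells, alpha subunit combined with beta3 and gamma2. Six to eight test concentrations spaced in half-log units. Ki reported as geometric mean of n = 2-12.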

Series [2] has as its target T2, GABA-A receptor; alpha-5/beta-3/gamma-2 (Homo sapiens, UniProt P18507+P28472+P31644).
T2 sequence (P18507 whole entry): T1 sequence (P18507 whole entry)
T2 sequence (P28472 whole entry): T1 sequence (P28472 whole entry)
T2 sequence (P31644 whole entry): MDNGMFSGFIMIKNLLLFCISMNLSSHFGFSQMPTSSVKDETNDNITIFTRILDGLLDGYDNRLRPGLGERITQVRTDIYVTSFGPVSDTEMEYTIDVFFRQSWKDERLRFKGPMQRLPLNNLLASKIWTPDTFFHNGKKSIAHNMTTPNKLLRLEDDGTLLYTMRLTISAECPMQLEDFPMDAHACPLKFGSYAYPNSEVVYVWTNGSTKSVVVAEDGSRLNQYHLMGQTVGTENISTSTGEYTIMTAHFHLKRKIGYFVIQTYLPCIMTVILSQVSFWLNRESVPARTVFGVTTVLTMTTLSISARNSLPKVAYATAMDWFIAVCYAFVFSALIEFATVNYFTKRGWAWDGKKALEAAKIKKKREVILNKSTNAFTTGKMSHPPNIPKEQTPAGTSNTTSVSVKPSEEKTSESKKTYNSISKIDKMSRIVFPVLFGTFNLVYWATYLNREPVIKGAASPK
The series can be described thus: Displacement of [3H] Ro15-1788 from recombinant human GABAA alpha-5 receptor plus beta3gamma2 expressed in L(tk-) cells. The series is classed as cell-based. The essentials: as §1

Series [3] has as its target GABA-A receptor; alpha-5/beta-3/gamma-2 (Homo sapiens) (UniProt P18507+P28472+P31644). The series can be described thus: Efficacy against recombinant human GABAA alpha-5 receptor plus beta3gamma2 expressed in L(tk-) cells by whole cell patch clamp method relative to chlordiazepoxide. The class given is functional, cell-based. The essentials: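 Whole-cell patch clamp on L(tk-) cells stably expressing human alpha subunit plus beta3gamma2. GABA applied at an EC20-equivalent concentration. Modulation of that current measured across increasing test-compound concentrations. Efficacy is expressed relative to the maximal response to the full agonist chlordiazepoxide, set at 1.00.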

Series [4] can be described thus: Plasma clearance in rat at 1 mg/kg, iv or 1 mg/kg, po. The series is classed as ADME, organism-based. The essentials: (§2)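 Rat pharmacokinetics after dosing at 1 mg/kg iv and 1 mg/kg po. Plasma clearance in mL/min/kg, half-life in h and volume of distribution in L/kg.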
A short description of series [5]: Half life in rat at 1 mg/kg, […] 1 mg/kg, po. The series is classed as ADME, organism-based. Particulars: in vivo. An outline of the steps: as §2
Series [6] addresses GABA-A receptor; alpha-1/beta-3/gamma-2 (Homo sapiens) (UniProt P14867+P18507+P28472). The series is described as follows: Efficacy against recombinant human GABAA alpha1 receptor plus beta3gamma2 expressed in L(tk-) cells by whole cell patch clamp method relative to chlordiazepoxide. The series is classed as functional, cell-based. The essentials:
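Whole-cell patch clamp on L(tk-) cells stably expressing the receptor (alpha plus beta3gamma2). GABA applied at an EC20-equivalent concentration. Modulation of the current measured with increasing test concentrations. Efficacy expressed relative to the maximal chlordiazepoxide response (set at 1.00) or as a percentage.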

For series [7], the system named is Squirrel monkey. The series is described as follows: Sedation in squirrel monkey conditioned emotional response test at 10 mg/kg, po. The series is classed as functional, organism-based. The arrangement: dose 10 mg/kg. Particulars: Saimiri sciureus. An outline of the steps:
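Squirrel monkeys dosed po in 0.5% methyl cellulose vehicle. Anxiolysis was read as reversal of the suppression of lever pressing caused by a light cue signalling possible electric shock. Sedation was read as the rate of lever pressing for fruit juice reward on an RPI30 schedule. n = 10-11 per group, p < 0.05 versus vehicle.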

The nature of series [8]: Half life in rhesus at 1 mg/kg, iv or 1 mg/kg, po. The series is classed as ADME, organism-based, Macaca mulatta. The following applies: rhesus monkey, in vivo. The essentials: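 Pharmacokinetics in rat, dog or rhesus after 1 mg/kg iv and 1 mg/kg po dosing. Plasma clearance (mL/min/kg), half-life (h), volume of distribution (L/kg) and oral bioavailability (%) were derived.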

Structures are written as SMILES. Calls of active or inactive are those of the source. The rule behind the calls is not given here.

For `CC(C)(O)c1cnn2c(-c3ccc(F)c(-c4c(F)cccc4C#N)c3)cnc2n1`, the figures for the inhibition constant Ki in series [1] and in series [2] were 2 nM and 1.1 nM, respectively. In addition, the figures for the Efficacy in series [3] and in series [6] were 0.37% and 3%, respectively. In series [4], this compound showed a clearance of 2.4 mL/min/kg. Moreover, the half-life is 11 h in series [5] and 4.9 h in series [8]. In addition, in series [7], the result was inactive.
